This note sets out measurements from ChEMBL document CHEMBL3877315, “Synthesis, biological evaluation and molecular docking analysis of 2-phenyl-benzofuran-3-carboxamide derivatives as potential inhibitors of Staphylococcus aureus Sortase A” (Bioorg Med Chem, 2017).

The nature of this assay: Inhibition of Staphylococcus aureus Sortase A delta 59 mutant using Abz-LPATG-Dnp as substrate preincubated for 1 hr followed by substrate addition measured after 30 mins by HPLC method. In a few lines:
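His6-tagged SrtA59 expressed from pET28 in E. coli, IPTG-induced, Ni-NTA purified. Enzyme 5 µM was pre-incubated with inhibitor in DMSO (final 12.5~200 µM) for 1 h at 37 °C in 50 mM Tris-HCl pH 7.5, 150 mM NaCl, 5 mM CaCl₂, 0.05% Tween 20. Abz-LPATG-Dnp added at 10 µM final; stopped with HCl. G-Dnp peak area read at 355 nm by reverse-phase HPLC and compared with no-inhibitor control. IC50 taken at 50% decrease; three repeats.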

`CC(C)CNC(=O)c1c(-c2ccc(COC(=O)c3ccc(O)cc3)cc2)oc2ccccc12` displayed an IC50 of 43 µM.
In the case of `COc1cc(OC)cc(C(=O)OCc2ccc(-c3oc4ccccc4c3C(=O)NCC(C)C)cc2)c1` it was 62 µM; in that of `CC(C)CNC(=O)c1c(-c2ccc(COC(=O)/C=C/c3ccc(O)cc3)cc2)oc2ccccc12`, 158 µM.
In the case of `CC(C)CNC(=O)c1c(-c2ccc(COC(=O)c3cc(O)cc(O)c3)cc2)oc2ccccc12` it was 34.5 µM; in that of `CC(C)CNC(=O)c1c(-c2ccc(COC(=O)Cc3ccc([N+](=O)[O-])cc3)cc2)oc2ccccc12`, more than 200 µM; in that of `CC(C)CNC(=O)c1c(-c2ccc(COC(=O)c3ccc(N(C)C)cc3)cc2)oc2ccccc12`, more than 200 µM.
`CC(=O)Nc1ccc(OCc2ccc(-c3oc4ccccc4c3C(=O)NCC(C)C)cc2)cc1`: the concentration for half-maximal inhibition (IC50) amounted to 171 µM.
In the case of `CC(C)CNC(=O)c1c(-c2ccc(COC(=O)Cc3ccc(O)cc3)cc2)oc2ccccc12` it was 84 µM; in that of `CC(C)CNC(=O)c1c(-c2ccc(COC(=O)Cc3cccc(O)c3)cc2)oc2ccccc12`, 76.3 µM.
In the case of `Cc1ccc(OCc2ccc(-c3oc4ccccc4c3C(=O)NCC(C)C)cc2)cc1` it was more than 200 µM.
In turn, `CC(C)CNC(=O)c1c(-c2ccc(COc3cccc(O)c3)cc2)oc2ccccc12` showed an IC50 of 86.4 µM.
In the case of `CCCCNC(=O)c1c(-c2ccc(COc3ccc(S(C)(=O)=O)cc3)cc2)oc2ccccc12` it was more than 200 µM.
In the case of `CC(=O)Nc1cccc(OCc2ccc(-c3oc4ccccc4c3C(=O)NCC(C)C)cc2)c1` it was 148 µM; in that of `CC(C)CNC(=O)c1c(-c2ccc(COC(=O)Cc3cccc(C(F)(F)F)c3)cc2)oc2ccccc12`, more than 200 µM; in that of `CC(C)CNC(=O)c1c(-c2ccc(COC(=O)c3ccc(O)c(O)c3)cc2)oc2ccccc12`, 39.6 µM.
In the case of `CC(C)CNC(=O)c1c(-c2ccc(COC(=O)c3ccccc3[N+](=O)[O-])cc2)oc2ccccc12` it was more than 200 µM; in that of `CC(C)CNC(=O)c1c(-c2ccc(COc3ccc(CO)cc3)cc2)oc2ccccc12`, 121 µM; in that of `CC(C)CNC(=O)c1c(-c2ccc(COC(=O)c3ccc(S)cc3)cc2)oc2ccccc12`, 89.1 µM.
In turn, `CC(C)CNC(=O)c1c(-c2ccc(COC(=O)c3ccc(O)cc3O)cc2)oc2ccccc12` registered an IC50 of 57 µM. This IC50 lies about 1.6-fold lower than the previous one.
In the case of `CC(C)CNC(=O)c1c(-c2ccc(COC(=O)Cc3ccc(C(F)(F)F)cc3)cc2)oc2ccccc12` it was more than 200 µM.
In turn, `CC(C)CNC(=O)c1c(-c2ccc(COC(=O)c3ccc(F)cc3)cc2)oc2ccccc12` registered an IC50 of more than 200 µM.
In the case of `CC(C)CNC(=O)c1c(-c2ccc(COc3ccc(S(C)(=O)=O)cc3)cc2)oc2ccccc12` it was 132 µM; in that of `CC(C)CNC(=O)c1c(-c2ccc(COc3ccc(Cl)cc3)cc2)oc2ccccc12`, more than 200 µM; in that of `COc1cc(C(=O)OCc2ccc(-c3oc4ccccc4c3C(=O)NCC(C)C)cc2)cc(OC)c1OC`, 55.2 µM.
For the molecule `CC(C)CNC(=O)c1c(-c2ccc(COC(=O)c3ccc([N+](=O)[O-])c(O)c3)cc2)oc2ccccc12`, inhibition was half-maximal at 60.6 µM (IC50).
In the case of `CC(C)CNC(=O)c1c(-c2ccc(COC(=O)c3ccc(N)cc3)cc2)oc2ccccc12` it was 52.3 µM; in that of `CC(C)CNC(=O)c1c(-c2ccc(COC(=O)c3ccccc3)cc2)oc2ccccc12`, 158 µM.
In the case of `CC(C)CNC(=O)c1c(-c2ccc(COc3cccc(C=O)c3)cc2)oc2ccccc12` it was 89 µM; in that of `CC(C)CNC(=O)c1c(-c2ccc(COC(=O)c3ccccc3O)cc2)oc2ccccc12`, 76.4 µM; in that of Para-Hydroxymercuribenzoic acid, 130 µM.
In the case of `CC(C)CNC(=O)c1c(-c2ccc(COC(=O)Cc3ccccc3O)cc2)oc2ccccc12` it was 89 µM; in that of `CCCCNC(=O)c1c(-c2ccc(COC(=O)c3ccc(O)c(O)c3)cc2)oc2ccccc12`, 66 µM; in that of `CC(C)CNC(=O)c1c(-c2ccc(COC(=O)c3cccc(O)c3)cc2)oc2ccccc12`, 50.6 µM.
Molecule `CC(C)CNC(=O)c1c(-c2ccc(COC(=O)Cc3ccc(O)c(O)c3)cc2)oc2ccccc12` displayed an IC50 of 30.8 µM. This IC50 lies about 1.6-fold lower than the previous one.
In turn, `CCCCNC(=O)c1c(-c2ccc(COc3ccc(C(=O)OC)cc3)cc2)oc2ccccc12` showed an IC50 of more than 200 µM.
In the case of `CC(=O)c1cccc(OCc2ccc(-c3oc4ccccc4c3C(=O)NCC(C)C)cc2)c1` it was 148 µM; in that of `CCCCNC(=O)c1c(-c2ccc(COC(=O)c3ccc(O)cc3)cc2)oc2ccccc12`, 186 µM.
In the case of `CC(C)CNC(=O)c1c(-c2ccc(COc3ccc(C#N)cc3)cc2)oc2ccccc12`, the IC50 is 97 µM.
